The list is not random: actives were taken first. Their share in the collection is about 2.2%.
HTRA1 inh: HTRA1 serine protease inhibitors, primary screen, biochemical, fluorescence polarization, HTS; inhibition, % at 5.96 µM; 340,000 compounds, 0.5% hits; AID 504803, 2011; Q92743; recombinant HTRA1, FP-rhodamine activity-based probe; in the data active = inhibition above about 36%
TCR CD3 inh: inhibitors of human TCR-CD3 interaction, primary screen, biochemical, fluorescence, TAMRA-labeled TCR probe; 360,000 compounds, 0.37% hits; inhibition, % at 9.4 µM; T-cell receptor (TCR); AID 651800, 2012; in the data active = inhibition above about 19%;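 also: recombinant mutant TCR 2C K166C tagged with TAMRA read by polarization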
LEDGF integ inh: blockers of LEDGF/p75-dependent integrase strand transfer – biochemical, TR-FRET, high throughput, primary screen. AID 743269, 2014. inhibition, % at 3.7 µM. 370,000 compounds, 0.64% hits. TR-FRET IN-LEDGF/p75 DNA integration, Eu/Cy5. HIV-1 integrase (with human LEDGF/p75);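 active = inhibition above the screen-wide mean plus 3 SD, cut at about 13% in these data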;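 also: signal is the Cy5 over europium emission ratio at 671 and 618 nm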
TDP2 inh: human TDP2 enzyme inhibitors, primary screen, biochemical, epi absorbance, recombinant enzyme | T5PNP hydrolysis, p-nitrophenol absorbance 415 nm | 370,000 compounds, 0.34% hits | Tyrosyl-DNA phosphodiesterase 2 (Homo sapiens), O95551 | inhibition, % at 12.8 µM | AID 720702, 2013;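 active = inhibition above the mean of all tested compounds plus 3 SD, set per campaign, cut at about 25% in these data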
Target sequence (O95551 whole entry, looked up): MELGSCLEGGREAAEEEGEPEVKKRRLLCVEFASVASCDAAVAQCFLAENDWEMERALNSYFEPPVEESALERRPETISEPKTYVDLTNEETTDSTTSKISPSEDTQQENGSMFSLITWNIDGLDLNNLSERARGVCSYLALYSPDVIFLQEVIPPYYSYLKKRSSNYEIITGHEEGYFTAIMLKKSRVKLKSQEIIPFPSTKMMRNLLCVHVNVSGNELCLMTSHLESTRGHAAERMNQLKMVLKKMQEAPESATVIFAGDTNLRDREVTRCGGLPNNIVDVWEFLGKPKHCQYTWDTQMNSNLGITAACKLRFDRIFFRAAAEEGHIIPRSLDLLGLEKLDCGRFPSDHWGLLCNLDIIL
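Test system: Human TDP2 enzyme | Reagent: 5 mM T5PNP | Compound dosing: 12.8 µM single point, 1% DMSO | Incubation: Enzyme reaction with compound for 2 h at 37 °C | Technique: p-Nitrophenol epi absorbance | Read-out: % inhibition relative to enzyme-containing and enzyme-free wells | Benchmarks: High control without enzyme, low control DMSO plus TDP2 | Replicates: Singlicate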
ABHD4 inh: ABHD4 inhibitors, primary screen, biochemical, fluorescence polarization, mouse | 370,000 compounds, 0.54% hits | (Lyso)-N-acylphosphatidylethanolamine lipase (Mus musculus), Q8VD66 | inhibition, % at 8.92 µM | purified mABHD4, FP-Rh probe fluorescence polarization;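 active = inhibition exceeding the mean over every tested compound plus 3 SD, cut at about 30% in these data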
Target sequence (Q8VD66 whole entry, looked up): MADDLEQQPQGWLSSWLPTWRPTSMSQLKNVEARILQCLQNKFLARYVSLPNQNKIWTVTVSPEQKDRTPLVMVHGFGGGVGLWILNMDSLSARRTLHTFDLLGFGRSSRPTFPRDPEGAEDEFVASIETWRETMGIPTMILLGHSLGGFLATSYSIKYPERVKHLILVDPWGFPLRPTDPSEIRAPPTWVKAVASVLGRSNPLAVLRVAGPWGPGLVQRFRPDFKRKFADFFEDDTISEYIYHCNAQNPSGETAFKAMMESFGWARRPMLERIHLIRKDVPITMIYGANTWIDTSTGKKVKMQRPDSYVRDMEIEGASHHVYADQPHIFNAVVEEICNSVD
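Assay system: Wild-type mouse ABHD4 protein | Medium: HEPES pH 7.0 buffer, 150 mM NaCl, 0.01% Pluronic F-127 | Incubation: Enzyme–compound pre-incubation 45 min, then probe 60 min, both 25 °C | Technique: Fluorescence polarization with parallel and perpendicular emission, 525/598 nm | Evaluation: % inhibition of FP-Rh probe binding versus controls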
SIAE primary: human SIAE inhibitors, primary screen, biochemical, fluorescence polarization, FP-Rh probe, 1536-well HTS | 370,000 compounds, 0.69% hits | AID 1053197, 2014 | SIAE FP-Rh probe binding | inhibition, % at 9.66 µM | Sialate O-acetylesterase (Homo sapiens), Q9HAT2;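 active = inhibition above a cutoff: mean of compounds within the control limits plus 3 SD of those, cut at about 17% in these data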
IN multimer up: HIV-1 IN multimer formation enhancers, counter-screen for LEDGF/p75 integration inhibitor project, biochemical, TR-FRET. shares compounds with LEDGF integ inh. TR-FRET HIV-1 integrase multimerization. activation, % at 7.7 µM. 2,000 compounds, 17% hits. AID 1053131, 2014; in the data active = activation above about 8.9%
TRFRET interf: TR-FRET optical interference artefacts, confirmation, artefact control for LEDGF/p75-dependent integration inhibitor project, biochemical, HIV-1 IN multimerization; inhibition, % at 7.7 µM; TR-FRET optical interference counterscreen; AID 1053135, 2014; shares compounds with LEDGF integ inh; 2,000 tested, under 10 active;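 active = inhibition above the mean over all tested compounds plus 3 SD, which no compound reached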
LEDGF integ conf: inhibitors of HIV-1 IN-LEDGF/p75 DNA integration, confirmation, biochemical, TR-FRET; shares compounds with LEDGF integ inh; TR-FRET LEDGF/p75-dependent HIV-1 integration; inhibition, % at 3.7 µM; 2,000 compounds, 36% hits; AID 1053136, 2014; in the data active = inhibition above about 14%
Large screens that a line does not name were inactive (follow-up assays come after a bar, where shown).

CCOc1ccc(NC(=O)CN(C)c2ccc(S(=O)(=O)N3CCOCC3)cn2)cc1OCC	LEDGF integ inh 15.3 | IN multimer up inactive | TRFRET interf inactive | LEDGF integ conf inactive
Cc1cc2nc3n(c2cc1C)CC1CC(C(=O)NCc2ccco2)N(C)C31 (configuration not stated)	LEDGF integ inh 26.8 | IN multimer up inactive | TRFRET interf inactive | LEDGF integ conf inactive
Cc1ccc(Cn2nnc3c2-c2cc(F)ccc2S(=O)(=O)N(C(C)(C)C)C3)cc1	none (no result: HTRA1 inh, TCR CD3 inh)
CCOC(=O)C1=CNS(=O)(=O)NC1c1ccc(C#N)cc1 (configuration not stated)	none
COc1ccccc1N(CC(=O)NCc1ccco1)S(=O)(=O)c1ccc(C)cc1	LEDGF integ inh 23 | IN multimer up inactive | TRFRET interf inactive | LEDGF integ conf 28
COCCNC(=O)CSC1=N/C(=C/c2ccc(Cl)c(Cl)c2)C(=O)N1c1ccccc1F	LEDGF integ inh 91.5 | IN multimer up inactive | TRFRET interf inactive | LEDGF integ conf inactive
O=C(O)c1ccc(NC2OC[C@@H](O)[C@H](O)[C@H]2O)cc1 (some centres not stated)	LEDGF integ inh 18 | IN multimer up inactive | TRFRET interf inactive | LEDGF integ conf inactive
O=C(O)c1ccc(NS(=O)(=O)c2cccc(C(=O)Nc3ccc(Br)cc3)c2)cc1	none
O=C(NCCOc1ccccc1)C(=O)c1c[nH]c2ccccc12	LEDGF integ inh 30 | IN multimer up inactive | TRFRET interf inactive | LEDGF integ conf inactive
Cc1ccc(C2CC(=O)N3CN(c4ccc(Br)cc4)CSC3=C2C#N)o1 (configuration not stated)	LEDGF integ inh 43 | IN multimer up inactive | TRFRET interf inactive | LEDGF integ conf 40
Cc1ccc2nc(-c3ccc(C#N)cc3)c(Cc3cccc(F)c3)n2c1	none (no result: HTRA1 inh)
NC(=O)c1ccsc1NC(=O)c1ccc(S(=O)(=O)N2CCCCC2)cc1	LEDGF integ inh 22.1 | IN multimer up inactive | TRFRET interf inactive | LEDGF integ conf inactive
N#Cc1cc2c(=O)n3ccccc3nc2n(Cc2ccco2)c1=NC(=O)c1ccco1	LEDGF integ inh 30 | IN multimer up inactive | TRFRET interf inactive | LEDGF integ conf inactive
COCC(C)n1c(C)cc(C(=O)CN2c3cccc4cccc(c34)S2(=O)=O)c1C (configuration not stated)	none
CCCCCn1c(CN2CCN(C(=O)OCC)CC2)nc2c1c(=O)n(C)c(=O)n2C	none
COc1cc(O)c(C(C)=O)c(CC(=O)O)c1	LEDGF integ inh 31 | IN multimer up 33 | TRFRET interf inactive | LEDGF integ conf 59
CN(Cc1ccccc1)c1cc2c(c3c1ccn3C)C1CCC2C1 (configuration not stated)	LEDGF integ inh 52 (no result: HTRA1 inh) | IN multimer up inactive | TRFRET interf inactive | LEDGF integ conf inactive
CC1(C)C=C2C(N(CC3CC3)C(=N)N2C(=O)OCc2ccccc2)n2c(=O)n(-c3ccccc3)c(=O)n21 (configuration not stated)	none (no result: HTRA1 inh, TCR CD3 inh)
COC1=C[C@H](C(=O)NCc2ccc(Cl)cc2)C(C)C(c2ccccc2)CC1=O (some centres not stated)	none (no result: HTRA1 inh, TCR CD3 inh)
O=C1CSc2ccccc2N1Cc1ccc(F)cc1	LEDGF integ inh 38 | IN multimer up inactive | TRFRET interf inactive | LEDGF integ conf inactive
CC(NS(=O)(=O)c1ccc(Cl)cc1)C(=O)NCc1ccco1 (configuration not stated)	LEDGF integ inh 18.2 | IN multimer up inactive | TRFRET interf inactive | LEDGF integ conf inactive
CCCCCc1c(O)nc(SCC(=O)NCC2CCCO2)[nH]c1=O (configuration not stated)	LEDGF integ inh 34 | IN multimer up inactive | TRFRET interf inactive | LEDGF integ conf inactive
O=C(Nc1nc2c(F)cc(F)cc2s1)c1ccco1	none
O=C(C(=O)N1CCC(CNS(=O)(=O)c2ccc(F)cc2)CC1)c1cc2ccccc2o1	none (no result: HTRA1 inh)
CC1(C)S[C@@H]2[C@H](NC(=O)[C@H](N)c3ccc(O)cc3)C(=O)N2[C@H]1C(=O)O	LEDGF integ inh 15 | IN multimer up inactive | TRFRET interf inactive | LEDGF integ conf 43
CCCC#Cc1ccc2c(c1)COc1c3ccccc3nn1-2	none
COC(=O)c1cccc(-n2c(C)cc(O)cc2=O)c1	none (no result: HTRA1 inh)
N#CCC1(O)C(=O)N(Cc2ccccc2)c2ccccc21 (configuration not stated)	LEDGF integ inh 76 (no result: HTRA1 inh) | IN multimer up inactive | TRFRET interf inactive | LEDGF integ conf inactive
O=C1CN(S(=O)(=O)c2cc(Br)ccc2Br)CCN1	none
Cc1ccc(NC(=O)CN2C(=O)N/C(=C/c3ccco3)C2=O)cc1	LEDGF integ inh 21.3 | IN multimer up 13.8 | TRFRET interf inactive | LEDGF integ conf 26.0
O=C(/C=C/NCc1cccnc1)c1ccc(Br)cc1	none
O=C(Nc1ccccc1N1CCCCC1)c1ccc(OC(F)F)cc1	LEDGF integ inh 36 | IN multimer up inactive | TRFRET interf inactive | LEDGF integ conf inactive
O=C(CSc1c2c(nc3ccccc13)CCCC2)NCc1ccco1	none
Cc1nc2sc(C(c3ccco3)N3CCc4ccccc4C3)c(O)n2n1 (configuration not stated)	LEDGF integ inh 21 | IN multimer up inactive | TRFRET interf inactive | LEDGF integ conf inactive

Source: PubChem BioAssay
